The results in this text go back to ChEMBL document CHEMBL1127048, “A potent new class of kappa-receptor agonist: 4-substituted 1-(arylacetyl)-2-[(dialkylamino)methyl]piperazines” (J Med Chem, 1993).

In experiment [1] the test system is Mus musculus. Briefly: In vivo antinociceptive activity was determined using mouse acetylcholine induced abdominal constriction test following subcutaneous administration; range (0.024-0.066). Type of experiment: functional. As to conditions: Abdomen, sc; call rule not given here. The method, boiled down:
(§1)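 Mice given compound by subcutaneous injection, then challenged with acetylcholine to induce abdominal constrictions. Antinociceptive ED50 determined in mg/kg sc, with a bracketed range reported alongside.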

For experiment [2], the system named is Mus musculus. Description: In vivo antinociceptive activity was determined using mouse acetylcholine induced abdominal constriction test following subcutaneous administration; range (0.04-0.15). Type of experiment: functional. As to conditions: Abdomen, sc. The method, boiled down:
as §1

For experiment [3], the species on record is Rattus norvegicus. Briefly: Agonistic/Antagonistic activity in rat vas deferens (RVD) at 10e-5 M; not active. In kind it is functional.
Experiment [4] deals with Mus musculus. Briefly: In vivo antinociceptive activity was determined using mouse acetylcholine induced abdominal constriction test following subcutaneous administration; range (0.015-0.037). In kind it is functional. As to conditions: Abdomen, sc. The method, boiled down:
as §1

The test system of experiment [5] is Mus musculus. Briefly: In vivo antinociceptive activity was determined using mouse acetylcholine induced abdominal constriction test following subcutaneous administration; range (0.007-0.018). In kind it is functional. As to conditions: Abdomen, sc. An outline of the steps: as §1
The test system of experiment [6] is Mus musculus. Description: In vivo antinociceptive activity was determined using mouse acetylcholine induced abdominal constriction test following subcutaneous administration; range (0.20-1.09). Type of experiment: functional. To be noted: Abdomen, sc. The method, boiled down: as §1
In experiment [7] the test system is Mus musculus. Briefly: In vivo antinociceptive activity was determined using mouse acetylcholine induced abdominal constriction test following subcutaneous administration; range (0.059-0.173). In kind it is functional. To be noted: Abdomen, sc. The method, boiled down:
as §1

In experiment [8] the test system is Mus musculus. Briefly: In vivo antinociceptive activity was determined using mouse acetylcholine induced abdominal constriction test following subcutaneous administration; range (0.01-0.02). In kind it is functional. As to conditions: Abdomen, sc. An outline of the steps:
as §1

The test system of experiment [9] is Mus musculus. Description: In vivo antinociceptive activity was determined using mouse acetylcholine induced abdominal constriction test following subcutaneous administration. In kind it is functional. As to conditions: Abdomen, sc. The method, boiled down:
as §1

Experiment [10] deals with Mus musculus. Description: In vivo antinociceptive activity was determined using mouse acetylcholine induced abdominal constriction test following subcutaneous administration; range (0.0003-0.002). To be noted: Abdomen, sc. Type of experiment: functional. An outline of the steps: as §1
Experiment [11] can be described thus: In vitro agonist activity at kappa opioid receptor in rabbit vas deferens.
Experiment [12] has as its system Mus musculus. Briefly: In vivo antinociceptive activity was determined using mouse acetylcholine induced abdominal constriction test following subcutaneous administration; range (0.00027-0.00086). Type of experiment: functional. To be noted: Abdomen, sc. The method, boiled down: as §1
Experiment [13] deals with Rattus norvegicus. Description: In vivo antinociceptive activity was determined using rat paw pressure test following subcutaneous administration; range (0.00058-0.0014). In kind it is functional. As to conditions: sc.
In experiment [14] the test system is Mus musculus. Description: In vivo antinociceptive activity was determined using mouse acetylcholine induced abdominal constriction test following oral administration; range (0.005-0.035). Type of experiment: functional. As to conditions: Abdomen.
For experiment [15], the system named is Mus musculus. Briefly: In vivo antinociceptive activity was determined using mouse acetylcholine induced abdominal constriction test following subcutaneous administration; range (0.00012-0.00045). Type of experiment: functional. As to conditions: Abdomen, sc. An outline of the steps:
as §1

Another experiment deals with Mu-type opioid receptor (Rattus norvegicus, UniProt P33535). Description: In vitro inhibitory activity against mu specific tissue of rat vas deferens. In kind it is functional, tissue-based.
The target in experiment [16] is Kappa-type opioid receptor (Homo sapiens) (UniProt P41145). To be noted: Oryctolagus cuniculus; Vas deferens.
The test system of experiment [17] is Mus musculus. Description: In vivo antinociceptive activity was determined using mouse acetylcholine induced abdominal constriction test following subcutaneous administration; range (0.12-0.48). In kind it is functional. To be noted: Abdomen, sc. The method, boiled down: as §1
Experiment [18] has as its system Mus musculus. Briefly: In vivo antinociceptive activity was determined using mouse acetylcholine induced abdominal constriction test following subcutaneous administration; range (0.03-0.08). Type of experiment: functional. As to conditions: Abdomen, sc. The method, boiled down: as §1
The test system of experiment [19] is Mus musculus. Description: In vivo antinociceptive activity was determined using mouse acetylcholine induced abdominal constriction test following subcutaneous administration; range (0.002-0.007). In kind it is functional. As to conditions: Abdomen, sc. The method, boiled down: as §1
The test system of experiment [20] is Mus musculus. Description: In vivo antinociceptive activity was determined using mouse acetylcholine induced abdominal constriction test following subcutaneous administration; range (0.012-0.032). Type of experiment: functional. To be noted: Abdomen, sc. An outline of the steps: as §1
In experiment [21] the test system is Mus musculus. Description: In vivo antinociceptive activity was determined using mouse acetylcholine induced abdominal constriction test following subcutaneous administration; range (0.000033-0.000241). In kind it is functional. To be noted: Abdomen, sc. An outline of the steps: as §1

SMILES strings stand for the structures.

Kappa-type opioid receptor (Homo sapiens), sequence (P41145 whole entry): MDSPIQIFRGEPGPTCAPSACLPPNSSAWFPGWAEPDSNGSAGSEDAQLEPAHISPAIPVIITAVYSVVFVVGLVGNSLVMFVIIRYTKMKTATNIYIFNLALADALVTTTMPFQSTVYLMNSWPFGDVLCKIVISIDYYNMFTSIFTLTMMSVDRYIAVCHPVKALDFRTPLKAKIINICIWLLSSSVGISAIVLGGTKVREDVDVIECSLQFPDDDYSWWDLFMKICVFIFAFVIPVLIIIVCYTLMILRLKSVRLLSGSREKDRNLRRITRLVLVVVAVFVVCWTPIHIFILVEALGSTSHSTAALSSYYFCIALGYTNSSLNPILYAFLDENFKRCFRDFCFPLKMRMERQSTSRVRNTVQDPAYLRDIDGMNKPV
Mu-type opioid receptor, sequence (P33535 whole entry): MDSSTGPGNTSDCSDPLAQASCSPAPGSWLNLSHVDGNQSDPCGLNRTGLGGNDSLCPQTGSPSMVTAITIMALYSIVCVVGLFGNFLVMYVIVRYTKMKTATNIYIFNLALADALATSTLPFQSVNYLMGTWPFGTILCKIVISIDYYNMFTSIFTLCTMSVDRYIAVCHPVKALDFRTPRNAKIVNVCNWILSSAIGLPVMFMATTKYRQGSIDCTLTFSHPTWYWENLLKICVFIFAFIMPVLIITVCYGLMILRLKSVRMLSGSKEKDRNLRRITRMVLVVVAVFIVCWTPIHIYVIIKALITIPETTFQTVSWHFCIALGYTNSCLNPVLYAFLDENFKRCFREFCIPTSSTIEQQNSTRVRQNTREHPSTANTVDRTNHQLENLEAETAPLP

For orientation: ED50 means the dose at which the effect has come halfway, by size or by number of responders. In turn, `COC(=O)N1CCN(C(=O)Cc2ccc(Cl)c(Cl)c2)C(CN2CCC(O)C2)C1` (stereo not drawn) came in with an ED50 with Mus musculus [1] of 44 µg/kg.
Broadly, the IC50 is the concentration that gives 50% inhibition. Read a low IC50 as greater potency in that assay. Regarding `CC(=O)N1CCN(C(=O)Cc2ccc(Cl)c(Cl)c2)C(CN2CCCC2)C1` (stereo not drawn), the ED50 with Mus musculus [2] came out at 80 µg/kg. In the experiment filed under Rattus norvegicus [3], the IC50 result is reported as “Not Active”.
As to `COC(=O)N1CCN(C(=O)Cc2ccc(Cl)c(Cl)c2)C(CN2CCC(=O)C2)C1` (stereo not drawn), the 50% effect level with Mus musculus [4] (ED50) was put at a dose of 23 µg/kg.
As to `CCOC(=O)N1CCN(C(=O)Cc2ccc(Cl)c(Cl)c2)C(CN2CCCC2)C1` (stereo not drawn), in the experiment on Mus musculus [5], the ED50 was found to be 10 µg/kg.
Compound `CCCC(=O)N1CCN(C(=O)Cc2ccc(Cl)c(Cl)c2)C(CN2CCCC2)C1` (stereo not drawn) gave an ED50 with Mus musculus [6] of 410 µg/kg.
`COC(=O)/C=C1\CCN(CC2CN(C(=O)OC)CCN2C(=O)Cc2ccc(Cl)c(Cl)c2)C1` (stereo not drawn) showed an ED50 in the experiment with Mus musculus [7] of 100 µg/kg.
`COC(=O)N1CCN(C(=O)Cc2ccc(Cl)c(Cl)c2)C(CN(C)C)C1` (stereo not drawn) gave a 50% effective dose (ED50) in the experiment with Mus musculus [8] of 16 µg/kg.
With `CN1CC[C@]23c4c5ccc(O)c4O[C@H]2[C@@H](O)C=C[C@H]3[C@H]1C5` [MORPHINE], in the experiment with Mus musculus [9], the 50% effective dose (ED50) came out at 470 µg/kg.
Take `CCCOC(=O)N1CCN(C(=O)Cc2ccc(Cl)c(Cl)c2)C(CN2CCCC2)C1` (stereo not drawn): the ED50 in the experiment with Mus musculus [9] amounted to 680 µg/kg.
In turn, `O=C(Cc1ccc(Cl)c(Cl)c1)N1CCC2(CC1CN1CCCC1)OCCO2` (stereo not drawn) showed an ED50 in the experiment with Mus musculus [10] of 1 µg/kg. In experiment [11], the IC50 was 0.1 nM.
The pKB is the KB on a negative log10 scale, so that one unit is a factor of ten. Take `COC(=O)N1CCN(C(=O)Cc2ccc(Cl)c(Cl)c2)C(CN2CCCC2)C1` (stereo not drawn): the ED50 came to 0.52 µg/kg in the experiment with Mus musculus [12], 0.93 µg/kg in the experiment with Rattus norvegicus [13], 12 µg/kg in the experiment with Mus musculus [14] and 0.25 µg/kg in the experiment on Mus musculus [15]. For the same compound, the IC50 against Mu-type opioid receptor is greater than 10000 nM. In [16], the pKB amounted to 7.7.
Compound `O=CN1CCN(C(=O)Cc2ccc(Cl)c(Cl)c2)C(CN2CCCC2)C1` (stereo not drawn) displayed an ED50 with Mus musculus [17] of 230 µg/kg.
`CCC(=O)N1CCN(C(=O)Cc2ccc(Cl)c(Cl)c2)C(CN2CCCC2)C1` (stereo not drawn) returned an ED50 in the experiment with Mus musculus [18] of 50 µg/kg.
As to `COC(=O)/C=C1/CCN(CC2CN(C(=O)OC)CCN2C(=O)Cc2ccc(Cl)c(Cl)c2)C1` (stereo not drawn), in the experiment with Mus musculus [19], the ED50 is 4 µg/kg.
`C=CC(=O)N1CCN(C(=O)Cc2ccc(Cl)c(Cl)c2)C(CN2CCCC2)C1` (stereo not drawn): the ED50 in the experiment on Mus musculus [20] came out at 20 µg/kg.
Turning to `COC(=O)N1CCN(C(=O)Cc2ccc(Cl)c(Cl)c2)C(CN2CC=CCC2)C1` (stereo not drawn), the 50% effect level in the experiment on Mus musculus [21] (ED50) was put at a dose of 0.096 µg/kg.
